Measured values reported in ChEMBL document CHEMBL4814064, “Azetidinimines as a novel series of non-covalent broad-spectrum inhibitors of β-lactamases with submicromolar activities against carbapenemases KPC-2 (class A), NDM-1 (class B) and OXA-48 (class D)” (Eur J Med Chem, 2021).

Assays:
[1] = Inhibition of NDM-1 (unknown origin) expressed in Escherichia coli BL21 (DE3) incubated for 3 mins by spectrophotometric analysis; parameters: species or system Bacteria
In short: (§1)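 NDM-1 (1 nM, His-tagged, expressed in E. coli BL21(DE3) with 1 mM IPTG for 3 h at 37 °C, purified, kept with 50 µM ZnSO4). Run in 100 mM phosphate pH 7 with 50 µM ZnSO4, 3 min enzyme–inhibitor preincubation, then 100 µM imipenem. Initial rates at 297 nm over 600 s, 25 °C. Triplicate seven-point IC50 converted to Ki (Cheng–Prusoff); percent inhibition at 10 µM.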

Bacteria [2] = experiment: Inhibition of NDM-1 (unknown origin) expressed in Escherichia coli BL21 (DE3) at 10 uM incubated for 3 mins by spectrophotometric analysis relative to control; in short: as §1
Bacteria [3] = experiment: Inhibition of OXA-48 (unknown origin) expressed in Escherichia coli BL21 (DE3) at 10 uM incubated for 3 mins by spectrophotometric analysis relative to control
In short: (§2)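 OXA-48 at 5.8 nM (His-tagged, expressed in BL21(DE3), purified in K2SO4 buffers) in 100 mM phosphate pH 7 plus 50 mM NaHCO3. Inhibitor preincubated 3 min; substrate 100 µM imipenem; initial velocities at 297 nm, 600 s, 25 °C. Seven inhibitor concentrations in triplicate give IC50, converted to Ki by Cheng–Prusoff; percent inhibition at 10 µM.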

[4] = biological target: Class A carbapenemase KPC-2 (Escherichia coli) (UniProt A8DS27); experiment: Inhibition of KPC-2 (unknown origin) expressed in Escherichia coli BL21 (DE3) at 10 uM incubated for 3 mins by spectrophotometric analysis relative to control
In short: (§3)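 Preincubated 3 min with inhibitor in 100 mM phosphate pH 7. Imipenem 100 µM; hydrolysis followed at 297 nm for 600 s at 25 °C. IC50 from seven concentrations in triplicate; Ki by Cheng–Prusoff. Percent inhibition read at 10 µM.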

[5] = biological target: Class A carbapenemase KPC-2 (Escherichia coli, UniProt A8DS27); experiment: Inhibition of KPC-2 (unknown origin) expressed in Escherichia coli BL21 (DE3) incubated for 3 mins by spectrophotometric analysis; in short: as §3
[6] = Inhibition of OXA-48 (unknown origin) expressed in Escherichia coli BL21 (DE3) incubated for 3 mins by spectrophotometric analysis; parameters: species or system Bacteria; in short: as §2

| Compound | IC50 [1] [nM] | inhibition (Bacteria [2]) [%] | inhibition (Bacteria [3]) [%] | inhibition [4] [%] | Ki ([5]; read-out: Ki) [nM] | Ki ([1]; read-out: Ki) [nM] | Ki [6] | Ki [5] | Ki [1] | Ki ([6]; read-out: Ki) [nM] |
| --- | --- | --- | --- | --- | --- | --- | --- | --- | --- | --- |
| COc1ccc(N2/C(=N/c3ccccc3)C[C@@H]2c2ccccc2)cc1 | < 5000 | 95 | – | – | – | – | – | – | – | – |
| COc1ccc(N2/C(=N/c3ccccc3)C[C@H]2c2ccccc2)cc1 | < 5000 | 95 | – | – | – | – | – | – | – | – |
| COc1ccc(N2/C(=N/c3ccc(Cl)cc3)CC2c2ccc(Cl)cc2)cc1 (racemic) | – | > 50 | 27 | > 50 | 1930 | 240 | – | – | – | – |
| OCc1ccc(N2/C(=N/c3ccc(I)cc3)CC2c2ccc(Cl)cc2Cl)cc1 (racemic) | – | > 50 | – | > 50 | 3890 | 1300 | Not Active | – | – | – |
| COc1cccc(N2/C(=N/c3ccccc3)CC2c2ccccc2)c1 (racemic) | – | > 50 | 28 | > 50 | 3600 | 650 | – | – | – | – |
| Ic1ccc(N2/C(=N/c3ccccc3)CC2c2ccccc2)cc1 (racemic) | – | > 50 | – | – | – | 1900 | – | – | – | – |
| c1ccc(/N=C2\CC(c3ccccc3)N2c2ccc3c(c2)OCCO3)cc1 (racemic) | – | > 50 | 37 | > 50 | 3600 | 730 | – | – | – | – |
| c1ccc(/N=C2\CC(c3ccccc3)N2c2ccc3c(c2)OCO3)cc1 (racemic) | – | > 50 | – | – | – | 2390 | Not Active | Not Active | – | – |
| COc1ccc(/N=C2\CC(c3ccc(Cl)cc3)N2c2ccc(OC)cc2)cc1 (racemic) | – | > 50 | 31 | – | – | 860 | – | Not Active | – | – |
| COc1cc(N2/C(=N/c3ccccc3)CC2c2ccccc2)cc(OC)c1OC (racemic) | – | – | – | – | – | – | Not Active | Not Active | Not Active | – |
| O=C(O)c1ccc(N2/C(=N/c3ccc(I)cc3)CC2c2ccc(Cl)cc2Cl)cc1 (racemic) | – | > 50 | – | > 50 | 4150 | 35 | Not Active | – | – | – |
| COc1ccc(N2/C(=N/c3ccc(C(F)(F)F)cc3)CC2c2ccc(Cl)cc2Cl)cc1 (racemic) | – | > 50 | > 50 | > 50 | 6040 | 370 | – | – | – | 640 |
| COc1ccc(N2/C(=N/c3ccccc3)CC2c2ccc(F)cc2)cc1 (racemic) | – | – | – | – | – | – | – | Not Active | Not Active | – |
| Oc1ccc(N2/C(=N/c3ccccc3)CC2c2ccccc2)cc1 (racemic) | – | > 50 | 26 | 45 | – | 360 | – | – | – | – |
| CCOc1ccc(N2/C(=N/c3ccc(OC)cc3)CC2c2ccc3ccccc3c2)cc1 (racemic) | – | > 50 | > 50 | > 50 | 1810 | 270 | – | – | – | 840 |
| CCOc1ccc(N2/C(=N/c3ccc(I)cc3)CC2c2ccc3ccccc3c2)cc1 (racemic) | – | > 50 | > 50 | > 50 | 1840 | 250 | – | – | – | 700 |
| COc1ccc(N2/C(=N/c3ccc(Br)cc3)CC2c2ccc(Cl)cc2)cc1 (racemic) | – | > 50 | > 50 | > 50 | 1550 | 300 | – | – | – | 840 |
| COc1ccc(N2/C(=N/c3ccccc3)CC2c2ccccc2)cc1 (racemic) | – | 90 | – | > 50 | 3600 | 1000 | Not Active | – | – | – |
| COc1ccc(N2/C(=N/c3ccc(I)cc3)CC2c2cc(Cl)cc(Cl)c2)cc1 (racemic) | – | > 50 | > 50 | 42 | – | 2040 | – | – | – | 530 |
| CSc1ccc(N2/C(=N/c3ccccc3)CC2c2ccccc2)cc1 (racemic) | – | > 50 | – | 50 | – | < 500 | Not Active | – | – | – |

| Compound | IC50 [1] [nM] | inhibition (Bacteria [2]) [%] | inhibition (Bacteria [3]) [%] | inhibition [4] [%] | Ki ([5]; read-out: Ki) [nM] | Ki ([1]; read-out: Ki) [nM] | Ki [6] | Ki [5] | Ki [1] | Ki ([6]; read-out: Ki) [nM] |
| --- | --- | --- | --- | --- | --- | --- | --- | --- | --- | --- |
| CCOc1ccc(N2/C(=N/c3ccc(Cl)cc3)CC2c2ccc3ccccc3c2)cc1 (racemic) | – | > 50 | 30 | > 50 | 1960 | 270 | – | – | – | – |
| COc1ccc(N2/C(=N/c3ccccc3)CC2c2ccc3ccccc3c2)cc1 (racemic) | – | > 50 | > 50 | > 50 | 2200 | 1000 | – | – | – | 1300 |
| CCOc1ccc(N2/C(=N/c3ccccc3)CC2c2ccccc2)cc1 (racemic) | – | > 50 | 45 | > 50 | 1400 | 1000 | – | – | – | – |
| CCOc1ccc(N2/C(=N/c3ccccc3)CC2c2ccc3ccccc3c2)cc1 (racemic) | – | > 50 | – | – | – | 2400 | – | – | – | – |
| c1ccc(/N=C2\CC(c3ccccc3)N2c2ccccc2)cc1 (racemic) | – | > 50 | > 50 | > 50 | 2410 | 4620 | – | – | – | 800 |
| COc1ccc(N2/C(=N/c3ccc(C(F)(F)F)cc3)CC2c2ccc(Cl)cc2)cc1 (racemic) | – | > 50 | 32 | > 50 | 2360 | 320 | – | – | – | – |
| COc1ccc(N2/C(=N/c3ccc(I)cc3)CC2c2ccc3ccccc3c2)cc1 (racemic) | – | > 50 | > 50 | > 50 | 1580 | 230 | – | – | – | 850 |
| c1ccc(COc2ccc(N3/C(=N/c4ccccc4)CC3c3ccccc3)cc2)cc1 (racemic) | – | > 50 | 31 | > 50 | 1150 | 200 | – | – | – | – |
| COc1ccc(C2C/C(=N\c3ccccc3)N2c2ccc(OC)cc2)cc1 (racemic) | – | > 50 | – | – | – | 2400 | Not Active | Not Active | – | – |
| COc1ccc(N2/C(=N/c3ccccc3)CC2c2cc(Cl)cc(Cl)c2)cc1 (racemic) | – | > 50 | 20 | > 50 | 1400 | 1000 | – | – | – | – |
| COc1ccc(N2/C(=N/c3ccccc3)CC2c2cccnc2)cc1 (racemic) | – | – | – | – | – | – | Not Active | Not Active | Not Active | – |
| COc1ccc(N2/C(=N/c3ccc(Br)cc3)CC2c2ccc(Cl)cc2Cl)cc1 (racemic) | – | > 50 | 46 | 30 | – | 580 | – | – | – | – |
| COc1ccc(N2/C(=N/c3ccc(I)cc3)CC2c2ccc(I)cc2)cc1 (racemic) | – | > 50 | > 50 | > 50 | 5660 | 370 | – | – | – | 510 |
| COc1ccc(N2/C(=N/c3ccc(I)cc3)CC2c2ccc(F)cc2)cc1 (racemic) | – | > 50 | > 50 | > 50 | 6490 | 500 | – | – | – | 450 |
| COc1ccc(N2/C(=N/c3ccc(Br)cc3)CC2c2ccc3ccccc3c2)cc1 (racemic) | – | > 50 | > 50 | > 50 | 5230 | 520 | – | – | – | 390 |
| COc1ccc(N2/C(=N/c3ccccc3)CC2c2ccccc2)cc1OC (racemic) | – | > 50 | – | – | – | 2400 | Not Active | Not Active | – | – |
| COc1ccc(N2/C(=N/c3ccccc3)CC2c2ccc(Cl)cc2)cc1 (racemic) | – | > 50 | – | – | – | 1000 | Not Active | Not Active | – | – |
| COc1ccc(N2/C(=N/c3ccc(I)cc3)CC2c2ccc(Cl)cc2)cc1 (racemic) | – | > 50 | > 50 | > 50 | 1770 | 330 | – | – | – | 830 |
| COc1ccc(N2/C(=N/c3ccc(Cl)cc3)CC2c2ccc3ccccc3c2)cc1 (racemic) | – | > 50 | 18 | > 50 | 3940 | 730 | – | – | – | – |
| COc1ccc(N2/C(=N/c3ccccc3)CC2c2ccc(I)cc2)cc1 (racemic) | – | > 50 | 33 | > 50 | 730 | 490 | – | – | – | – |
